In the RNAGym collection of RNA variant scans (doi:10.1126/science.aae0568):
Variants at the floor of the assay were thinned out.

B1: tRNA (parent)
chain: GUUCCGUUGGCGUAAUGGUAACGCGUCUCCCUCCUAAGGAGAAGACUGCGGGUUCGAGUCCCGUACGGAACG

Variants of: B1
Assay: yeast fitness relative to wild type (ratio to wild type); higher = fitter; tRNA-Arg(CCU), competitive growth, 37 C, YPD
Procedure, shortened: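 Variants of the tRNA-Arg(CCU) gene were chemically synthesised with a 3% per-site mutation rate across 69 sites and placed at the native genomic locus in Saccharomyces cerevisiae. Six parallel replicates of the pooled strains were competed in YPD at 37°C for 24 hours, and gene amplicons from the start and end populations were read by 100-nucleotide paired-end sequencing. Darwinian fitness relative to wild type was derived from changes in genotype frequencies. Genotypes required ≥ 100 starting reads, and estimates < 0.5 were set to 0.5.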

Row | Variant | yeast fitness
1 | U19A U26C C30A | 0.639
2 | U19A C24G G52C U64G | 0.535
3 | U19A C22G A42G U54A G67A | ≤ 0.5
4 | U19C C29G A57G U59A G68U A70G | 0.55
5 | U19C C30G G51C | ≤ 0.5
6 | U19A U26A U64A | 0.553
7 | U19C A20U G56C A57U | 0.562
8 | U19A C24G C33G C34G A57G | 0.579
9 | U19C | 0.972
10 | U19A C27U A42U A45G U64A | ≤ 0.5
11 | U19A C34G A37U C49G | ≤ 0.5
12 | U19C C27G C31G G39C A57C | ≤ 0.5
13 | U19C A20U G67U A69U | 0.53
14 | U19C C33U G41C | 0.583
15 | U19C C49U | 0.999
16 | U19C C49A | 0.606
17 | U19A G68C | 0.709
18 | U19A G68U | 0.857
19 | U19C C29A A43C | ≤ 0.5
20 | U19A C34G A43C A70G | ≤ 0.5
21 | U19C C24G U35A | 0.804
22 | U19C C22U G44C | 0.551
23 | U19C G52C U64A | ≤ 0.5
24 | U19C A37C G63A | ≤ 0.5

Row | Variant | yeast fitness
25 | U19A C24A U32C A36U C66G | ≤ 0.5
26 | U19C A20U A70U | 0.794
27 | U19C G50A C55A C62U | ≤ 0.5
28 | U19C C29G C31A | ≤ 0.5
29 | U19A C22U G63C | ≤ 0.5
30 | U19C C46A | 0.978
31 | U19C C46U | 1.06
32 | U19C C46G | 0.943
33 | U19A U64C | 0.901
34 | U19A U64G | 0.687
35 | U19A G41C C55G C66G | ≤ 0.5
36 | U19C C24U C49A U54C C60G | ≤ 0.5
37 | U19A G67A A70U | 0.691
38 | U19C A20G G67A | 0.76
39 | U19C A20U C22U C27G G39U | ≤ 0.5
40 | U19C C24G C33A | ≤ 0.5
41 | U19A C55G | 0.559
42 | U19C G51A | 0.681
43 | U19C G48C A57G | 0.565
44 | U19C G68A | 0.878
45 | U19A G63A | 0.952
46 | U19A C27G | 0.581
47 | U19A C27A | 0.775
48 | U19C C31U G56A | 0.954

Row | Variant | yeast fitness
49 | U19A C31U A42C A70G | 0.912
50 | U19A C22U G56A | 0.547
51 | U19C G25C | 1.04
52 | U19C A37G G44C G58A A65G | 0.63
53 | U19A C30A A43G C49U C55A | 0.64
54 | U19C A69U | 0.925
55 | U19C C24G A36G A37U U47A | ≤ 0.5
56 | U19C G23C C29G A43U G50A A65C | ≤ 0.5
57 | U19C A36G A43G C60U C62U A70C | ≤ 0.5
58 | U19A G48C G67C | ≤ 0.5
59 | U19C C22U C61A A70G | ≤ 0.5
60 | U19A C27U U28C C55U | ≤ 0.5
61 | U19A C27U G44C G48C | ≤ 0.5
62 | U19C C27U C46A C62G A69U | ≤ 0.5
63 | U19C G48A C62A U64C | 0.636
64 | U19A C34G G52A | ≤ 0.5
65 | U19C C55G A65C | ≤ 0.5
66 | U19C G50A A65C | 0.566
67 | U19C C24U U53A C62A C66U | ≤ 0.5
68 | U19A G25A A43C U53G G63C | ≤ 0.5
69 | U19C C22G C24A | 0.72
70 | U19A U28C G39C | ≤ 0.5
71 | U19C C31A A69U | 0.534
72 | U19A C27U G44C G48C C66U | ≤ 0.5

Row | Variant | yeast fitness
73 | U19C C24G G39C | ≤ 0.5
74 | U19A C33U | 0.777
75 | U19C A40U C55U A65G | ≤ 0.5
76 | U19C A20U A69U | 1.05
77 | U19C C29U A57C G68C | ≤ 0.5
78 | U19C G25A A45G C62U | 0.702
79 | U19C C30G A40C G51A C61A | 0.696
80 | U19C C22U G50A U64C | ≤ 0.5
81 | U19C A57G G58C | 0.609
82 | U19C A40C U53A | 0.532
83 | U19A C62A | 0.774
84 | U19A G51A | 0.768
85 | U19A G51C | 0.636
86 | U19C G25C C29A G52A | ≤ 0.5
87 | U19C C34U G52A U59A | 0.669
88 | U19C U26A C46U | 0.901
89 | U19C C27U C33G C34G G44A G50A G52A | ≤ 0.5
90 | U19C C22U C55A C66U | ≤ 0.5
91 | U19A U28A A37U A42U | ≤ 0.5
92 | U19C U26A G67C | 0.57
93 | U19C C31G C49U | 0.736
94 | U19C A20C A21U G56A A69C | ≤ 0.5
95 | U19C C22A U32A A37U A45C | 0.505
96 | U19C C22A U32A A37U A45U | ≤ 0.5

Row | Variant | yeast fitness
97 | U19C C55U U59C C61G | ≤ 0.5
98 | U19A C33U A36U C66U | ≤ 0.5
99 | U19C G67C | 0.931
100 | U19C G67U | 1.07
101 | U19C G67A | 1
102 | U19C C24U U32C A37C A45G A57C | 0.638
103 | U19A C29G A69C | 0.547
104 | U19C A57C C61A | ≤ 0.5
105 | U19A C46U C55G G68A | ≤ 0.5
106 | U19A C61G G67A | ≤ 0.5
107 | U19A G25A A40C C46U | 0.588
108 | U19C G23A C24A C29U C30U G63A | ≤ 0.5
109 | U19C C24U A69C | 0.789
110 | U19C A37G G56C | ≤ 0.5
111 | U19C C24U C61U | 0.787
112 | U19C G56C A57G G68U | ≤ 0.5
113 | U19A C24U G38A U54C C66A | 0.511
114 | U19C C30G C33G U53A | ≤ 0.5
115 | U19C C31A A37G G50U C62G | ≤ 0.5
116 | U19C C27G A65U G68U | ≤ 0.5
117 | U19A G48A G50A C62A G63C | 0.591
118 | U19C A20U C22U C27G | 0.532
119 | U19A C27G A40G | ≤ 0.5
120 | U19C A45G | 1

Row | Variant | yeast fitness
121 | U19C A45C | 0.861
122 | U19C C24G | 0.621
123 | U19C C24A | 0.601
124 | U19A U28G A40C A42G A69C | 0.561
125 | U19C G23A A37C | ≤ 0.5
126 | U19A C31G A36U A65U | ≤ 0.5
127 | U19A G25C C33A A37G G48A G68A | ≤ 0.5
128 | U19C A20C C31G | 0.542
129 | U19C A20C C31A | ≤ 0.5
130 | U19A C22G C34U A42G A43G A70U | ≤ 0.5
131 | U19A C61A G68C | 0.648
132 | U19C A40U | 0.98
133 | U19C A40C | 1.1
134 | U19C A40G | 0.898
135 | U19C A65G G68U | 0.583
136 | U19A A70G | 0.913
137 | U19C C34G G68A | ≤ 0.5
138 | U19C A40C A65U | 0.605
139 | U19A C33A C34U A36C | ≤ 0.5
140 | U19C C60A G68C | ≤ 0.5
141 | U19C A20U C22U C27G G48C G51A | ≤ 0.5
142 | U19A C31A A37G C49U | ≤ 0.5
143 | U19A C27G C31U A70G | ≤ 0.5
144 | U19C C31U G58A | 0.715

Row | Variant | yeast fitness
145 | U19C G23A C24G A40U A65U | ≤ 0.5
146 | U19C C22U | 0.895
147 | U19C C22G G63C G68U | ≤ 0.5
148 | U19C A21C C33U C61A A70C | ≤ 0.5
149 | U19A U59A C62A | ≤ 0.5
150 | U19C C27A C31G U32C G39C | ≤ 0.5
151 | U19A C33U A36U C60U | ≤ 0.5
152 | U19C C31U G56A G67A | 0.601
153 | U19A C46A | 1.13
154 | U19A C46U | 0.958
155 | U19C A43U C49U C62U | 0.573
156 | U19C C62U | 0.925
157 | U19C A37G C49A | ≤ 0.5
158 | U19C G51C C66U | ≤ 0.5
159 | U19C C29A U32G G58A A69G | ≤ 0.5
160 | U19C A40C G50A | 0.664
161 | U19C G25A G48C C62A | ≤ 0.5
162 | U19A G39C G63C | ≤ 0.5
163 | U19C G48C A69C | 1.03
164 | U19C C24G A37U C46U U47A | ≤ 0.5
165 | U19C C30A | 1.03
166 | U19C A45C G68C | ≤ 0.5
167 | U19A C46A A69U | 0.752
